Experimental data: ChEMBL document CHEMBL4376884, “Toward a Rational Design of Polyamine-Based Zinc-Chelating Agents for Cancer Therapies” (J Med Chem, 2020)
The source made the active and inactive calls. The calls are words filed in the database; no cut-off is given here.

What was measured:
LN-229 [1] = assay: Inhibition of colony formation in human LN229 cells at 10 uM incubated for 4 hrs by crystal violet staining based colony counting method; type: functional, cell-based
In short: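 LN229 and PC3 cells treated for 4 h with compound (10 µM) or with etoposide (30 µM positive control), washed, trypsinized and replated at 3000 cells per 60-mm plate. Colonies grown 7–10 days, fixed and stained with 0.5% crystal violet in 70% ethanol, and counted. Reported as percent of control; four independent experiments, each in duplicate.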

PC-3 [2] = assay: Antiproliferative activity against human PC3 cells assessed as reduction in cell viability at 10 uM incubated for 48 hrs by cell titer-glo assay; type: functional, cell-based
In short: (§1)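 Cells plated and treated 24 h later with 10 µM compound for 48 h; viable cells quantified by CellTiter-Glo ATP luminescence. Expressed as percentage of viable cells relative to untreated; mean ± SD of three independent experiments, each in triplicate.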

LN-229 [3] = assay: Antiproliferative activity against human LN229 cells assessed as reduction in cell viability at 10 uM incubated for 48 hrs in presence of Cu2+ ion by MTT assay; type: functional, cell-based
In short: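 LN229 and PC3 cells plated, then 24 h later given 10 µM compound with or without 15 µM ZnCl2, CuCl2, FeCl2 or FeCl3 for 48 h. Medium replaced, MTT (12 mM solution) added for 4 h, formazan dissolved in DMSO, absorbance read at 540 nm. Percent viable versus untreated; mean ± SD of three experiments in triplicate.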

LN-229 [4] = assay: Metal chelating activity in human LN229 cells assessed as decrease in intracellular concentration of labile zinc ions by measuring reduction in zinquin-Zn2+ complex formation incubated for 12 hrs followed by incubation with fluorophore-zinquin for 30 mins by spectrofluorometric analysis; type: cell-based
In short: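 LN229 cells were treated 12 h, trypsinized, pelleted and checked by Trypan Blue. Then 6x10⁶ cells in 1 mL PBS were loaded with Zinquin 25 μM for 30 min at 37 °C in the dark. Fluorescence was read at ex 370/em 475 nm with a 400–600 nm scan, normalized to cell number, untreated set to 100; four independent experiments.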

Granta-519 [5] = assay: Induction of apoptosis in human GRANTA-519 cells assessed as increase in caspase-3/7 activation at 10 uM incubated for 48 hrs by luminometric caspase-glo 3/7 assay; type: functional, cell-based
In short: (§2)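 Cells in RPMI or DMEM with 10% heat-inactivated FBS and penicillin/streptomycin, 37 °C, 5% CO2, treated with 10 µM compound for 48 h. Caspase-3 and caspase-7 activity read by luminescent Caspase-Glo 3/7 assay, reported as fold induction over untreated cells; mean ± SD of three independent experiments, each in triplicate.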

LN-229 [6] = assay: Antiproliferative activity against human LN229 cells assessed as reduction in cell viability incubated for 48 hrs by cell titer-glo assay; type: functional, cell-based; settings: LN-229, 48 h
In short: (§3)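 Dose-response: cells plated, treated 24 h later for 48 h, then ATP measured by CellTiter-Glo luminescence. IC50 given as mean ± SD from three independent experiments, each in triplicate. Fibroblasts came from individuals. Cells were kept in RPMI or DMEM with 10% heat-inactivated FBS and penicillin/streptomycin at 37 °C, 5% CO2.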

PC-3 [7] = assay: Induction of cellular senescence in human PC3 cells assessed as cells with irregular shape at 10 uM incubated for 24 hrs by phase contrast microscopy; type: functional, cell-based
In short: (§4)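 LN229 and PC3 cells, 12×10^4 per well in 6-well plates, treated with 10 µM compound for 24 h. Senescence-associated β-gal staining: fixed in 2% formaldehyde/0.2% glutaraldehyde for 10 min at RT, stained with 1 mg/mL X-gal at 37 °C for 24 h without CO2. Blue cells counted in at least 10 fields at 10x and given as percent of total; four independent experiments. Morphology viewed by phase contrast at ×100.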

Jurkat = assay: Antiproliferative activity against human Jurkat cells assessed as reduction in cell viability at 10 uM incubated for 48 hrs by cell titer-glo assay; type: functional, cell-based; in short: as §1
[8] = Metal chelating activity assessed as Zn2+-compound complex formation at physiological pH 7.4 by quantum mechanical studies
In short: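 Zn2+ complexes modelled by DFT, B3LYP, gas phase. Basis set def2-SV(P), with MDF10 Stuttgart-Dresden effective core potential for Zn and Grimme dispersion correction. Vibrational frequencies and zero-point correction computed for each minimum.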

PC-3 [9] = assay: Cell cycle arrest in human PC3 cells assessed as cell accumulation at sub-G1 phase at 10 uM incubated for 48 hrs by propidium iodide staining based flow cytometry analysis relative to control; type: functional
LN-229 [10] = assay: Induction of cell morphological changes in human LN229 cells assessed as cell shrinkage at 10 uM incubated for 24 to 48 hrs by phase contrast microscopy; type: functional, cell-based
In short: (§5)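 LN229 and PC3 cells exposed to 10 µM compound for the indicated time-points, then imaged live by phase-contrast microscopy for morphology.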

Fibroblast = assay: Cytotoxicity against human Fibroblast assessed as reduction in cell viability incubated for 48 hrs by cell titer-glo assay; type: cell-based; in short: as §3
Homo sapiens = species on record: Homo sapiens; assay: Antiproliferative activity against human SP53 cells assessed as reduction in cell viability at 10 uM incubated for 48 hrs by cell titer-glo assay; type: functional, cell-based; in short: as §1
PC-3 [11] = assay: Cell cycle arrest in human PC3 cells assessed as cell accumulation at S phase at 10 uM incubated for 24 hrs by propidium iodide staining based flow cytometry analysis relative to control; type: functional
PC-3 [12] = assay: Antiproliferative activity against human PC3 cells assessed as reduction in cell viability incubated for 48 hrs by cell titer-glo assay; type: functional, cell-based; settings: PC-3, 48 h; in short: as §3
MCF7 = assay: Antiproliferative activity against human MCF7 cells assessed as reduction in cell viability at 10 uM incubated for 48 hrs by cell titer-glo assay; type: functional, cell-based; in short: as §1
LN-229 [13] = assay: Induction of apoptosis in human LN229 cells at 10 uM incubated for 24 to 48 hrs by annexin V-FITC and propidium iodide staining based flow cytometric analysis; type: functional, cell-based
PC-3 [14] = assay: Induction of apoptosis in human PC3 cells at 10 uM incubated for 24 to 48 hrs by annexin V-FITC and propidium iodide staining based flow cytometric analysis; type: functional, cell-based
Granta-519 [15] = assay: Antiproliferative activity against human GRANTA-519 cells assessed as reduction in cell viability at 10 uM incubated for 48 hrs by cell titer-glo assay; type: functional, cell-based; in short: as §1
PC-3 [16] = assay: Induction of cellular senescence in human PC3 cells assessed as increase in nuclear size at 10 uM incubated for 24 hrs by phase contrast microscopy; type: functional, cell-based; in short: as §4
Z-138 = assay: Antiproliferative activity against human Z138 cells assessed as reduction in cell viability at 10 uM incubated for 48 hrs by cell titer-glo assay; type: functional, cell-based; in short: as §1
U-87 MG = assay: Induction of apoptosis in human U87MG cells assessed as increase in caspase-3/7 activation at 10 uM incubated for 48 hrs by luminometric caspase-glo 3/7 assay; type: functional, cell-based; settings: U-87MG ATCC; in short: as §2
PC-3 [17] = assay: Induction of cellular senescence in human PC3 cells assessed as wider cells at 10 uM incubated for 24 hrs by phase contrast microscopy; type: functional, cell-based; in short: as §4
PC-3 [18] = assay: Induction of cell morphological changes in human PC3 cells assessed as random membrane blebbing at 10 uM incubated for 24 to 48 hrs by phase contrast microscopy; type: functional, cell-based; in short: as §5
PC-3 [19] = assay: Induction of apoptosis in human PC3 cells assessed as early apoptotic cells at 10 uM incubated for 72 hrs by annexin V-FITC and propidium iodide staining based flow cytometry analysis (reference value: 0.24 %); type: functional

c1ccc(CNCCN(CCNCc2ccccn2)Cc2ccc3ccccc3c2)nc1
inhibition (LN-229 [1]): inactive
Activity (PC-3 [2]): Active
Activity (LN-229 [3]): inactive
Activity (LN-229 [4]): Dose-dependent effect
Activity (Granta-519 [5]): Active
IC50 (LN-229 [6]): 6.3 µM
Activity (PC-3 [7]): Active
Activity (Jurkat): Active
Activity [8]: > 99%
Activity (PC-3 [9]): 4.8%
Activity (LN-229 [10]): Active
IC50 (Fibroblast): 29.7 µM
Activity (Homo sapiens): Active
Activity (PC-3 [11]): 8.9%
IC50 (PC-3 [12]): 11 µM
Activity (MCF7): Active
Activity (LN-229 [13]): Active
Activity (PC-3 [14]): Active
Activity (Granta-519 [15]): Active
Activity (PC-3 [16]): Active
Activity (Z-138): Active
Activity (U-87 MG): Active
Activity (PC-3 [17]): Active
Activity (PC-3 [18]): Active
Activity (PC-3 [19]): 14.7%

CN(CCNCc1ccccn1)CCNCc1ccccn1
inhibition (LN-229 [1]): inactive
Activity (PC-3 [2]): Active
Activity (LN-229 [3]): inactive
Activity (LN-229 [4]): Dose-dependent effect
Activity (Granta-519 [5]): Active
IC50 (LN-229 [6]): 6.84 µM
Activity (PC-3 [7]): Active
Activity (Jurkat): Active
Activity [8]: > 99%
Activity (PC-3 [9]): 19.6%
Activity (LN-229 [10]): Active
IC50 (Fibroblast): 20.5 µM
Activity (Homo sapiens): Active
Activity (PC-3 [11]): 9.2%
IC50 (PC-3 [12]): 11.2 µM
Activity (MCF7): Active
Activity (LN-229 [13]): Active
Activity (PC-3 [14]): Active
Activity (Granta-519 [15]): Active
Activity (PC-3 [16]): Active
Activity (Z-138): Active
Activity (U-87 MG): Active
Activity (PC-3 [17]): Active
Activity (PC-3 [18]): Active
Activity (PC-3 [19]): 14.27%
